Assay: Toxicity liver stage against HepG2, at 10uM
Assay type: cell-based
Parameters: test concentration 10 uM, cell line HepG2-A16-CD81EGFP
Details: human, HepG2-A16-CD81EGFP cells; read-out: INHIBITION
Summary of the method: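 Uninfected HepG2-A16-CD81EGFP cells, 3 × 10^3 per well, 1536-well, plated on prespotted compound at 10 μM final, parasite-free screening media added to match infected plates; puromycin 10 μM positive, DMSO 0.5% negative; run in parallel with 48 h PbLuc assay at 37 °C, 5% CO2; viability by CellTiter-Glo luminescence, normalized to controls.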

Structure (SMILES) | cytotoxicity at 10 µM
CNC(=O)[C@H]1C[C@@H]2CN(Cc3cccnc3OC)C[C@@H]2N1C(C)=O | 1.2%
Cc1nc(C(=O)NC2CCN(CCOc3ccc(Br)cc3)CC2)cs1 | 13%
CC(C(=O)N1CCN(C)CC1)n1cc(Br)cn1 (configuration not stated) | 3.6%
Cc1cc(NC(=O)CN2CCc3c(nc(C(C)C)n3C)C2)n(C)n1 | -4.94%
CCc1nccn1CC(=O)Nc1cccc(C(=O)N(C)C)c1 | -6.77%
CC(=O)N1CCC(NCc2cccnc2N(C)Cc2ccccc2)CC1 | -14.1%
CN(C)C(=O)CO[C@@H]1CN(Cc2ccccc2)[C@@H]2CCCO[C@@H]21 | 3.09%
Cn1nc2c(c1NC(=O)c1cccs1)CCC2 | 6.16%
CC(O)CC(C)(C)CNC(=O)Nc1cnn(-c2ccccc2F)c1 (configuration not stated) | -3.27%
COc1ccc2c(c1)ncn2C[C@]1(O)CCCN2CCCC[C@@H]21 | -0.71%
Cc1cc(C(=O)N2CCCC(c3cc(=O)nc4n3CCC4)C2)on1 (configuration not stated) | -1.28%
Cc1ccc(CN2CCC3(CCC3NC(=O)c3ccn(C)c3)CC2)s1 (configuration not stated) | -151%
Cc1nn(C)c2ncc(S(=O)(=O)N3CCCC(C(N)=O)C3)cc12 (configuration not stated) | 3.45%
CN1CCNC(=O)C1CC(=O)NCCc1cnn(-c2ccccc2)c1 (configuration not stated) | 2.53%
CCC(C)N(Cc1ccsc1)C(=O)c1ccc(CO)cc1 (configuration not stated) | 4.26%
Cc1cccc(COc2ccc(NC(=O)C(C)NC(N)=O)c(C)c2)c1 (configuration not stated) | -28%
CC(C)(C)C(=O)NCC(=O)NCCc1nc(C(F)(F)F)cs1 | 6.16%
CCn1cc(CN2C[C@@H]3CCCN3C[C@@H]2CCSC)cn1 | -13.9%
O=C1CCC2(CCN(Cc3nccs3)CC2)N1Cc1ccccc1 | 1.54%
CCOC(=O)c1n[nH]cc1-c1cncn1CCCn1nc(C)cc1C | -2.73%
Cc1nonc1OCCNc1ncnc2sc3c(c12)CCNC3 | -1.69%

Structure (SMILES) | cytotoxicity at 10 µM
Cc1c(Cl)c(CN2CCCC2Cn2cncn2)nc2ccccc12 (configuration not stated) | -13.3%
CC(C)(CNC(=O)C1CCCCN1S(C)(=O)=O)N1CCOCC1 (configuration not stated) | -7.15%
O=C(NCCn1ccnc1)N1CCN(Cc2cccnc2)CC1 | -4.64%
Cc1ccc(NC(=O)N2CCN(Cc3noc(C4CC4)n3)CC2)cc1 | 4.88%
Cc1nsc(NC(=O)NC2CCCOC2)n1 (configuration not stated) | 16%
Cc1nc(C)n(CC2CCCN2CCOc2cccc(F)c2)n1 (configuration not stated) | -0.945%
Cc1noc(C)c1CSc1nc(=O)ccn1C(C)C | 5.95%
Cc1nn(C)c(C)c1CC(=O)NCC1(C(N)=O)CCOCC1 | 0.63%
O=C(c1ccnnc1)N1CCn2cc(CN3CCCCC3)nc2C1 | -74.9%
Cc1cccc(C(=O)NCCCN2CCN(c3ccccc3)CC2)c1 | 7.67%
CN1CCC(CCc2ccnc(NC(=O)c3ccccn3)c2)CC1 | -2.12%
O=C(c1ccccc1OCC1CC1)N1CCCC(n2ccnc2)C1 (configuration not stated) | -1.8%
O=C(Cc1cccc(F)c1)NCCNS(=O)(=O)C1CCCC1 | 3.61%
CCCN1CCC(c2nc3ccc(NCc4ccccc4)cn3n2)CC1 | -125%
CNC(=O)C1CN(C(=O)c2ccccc2)Cc2cn(C)nc21 (configuration not stated) | -1.5%
Cc1ccc(NC(=O)C2CSCN2C(=O)c2cnccn2)cc1C (configuration not stated) | -8.3%
Cc1cc(CN2CCCC2)cc(Oc2ccc3c(c2)CC(CN)O3)c1 (configuration not stated) | 0.298%
Cn1nnc2cc(C(=O)N3CCC(Nc4cccnn4)CC3)ccc21 | -2.85%
CC(=O)N1CCN(c2ccccc2CNc2cc(F)cc(F)c2)CC1 | 3.7%
CN1CC(C(=O)Nc2ccc(OCC(F)(F)C(F)F)nc2)CC1=O (configuration not stated) | -8.64%
Cc1ccc(S(=O)(=O)N(C)c2ccsc2C(=O)NCC(C)C)cc1 | 10.6%

Structure (SMILES) | cytotoxicity at 10 µM
Cn1cncc1CN1C[C@@H]2OCCN(c3ncccn3)[C@@H]2C1 | -67%
COc1c(C)cnc(CN(C)C2CCCCC2)c1C | 20.5%
CC(C)c1ccc(OCCNC(=O)c2ccoc2)cc1 | -1.92%
Cc1cc(F)cc(NC(=O)N(C)CC(C)(CO)CO)c1 | -1.44%
CCOC(=O)NCCC(=O)NCc1ccc(Oc2ccc(F)cc2)nc1 | -18.9%
CC(C)(O)CN1CCN(C(=O)c2cccn2Cc2ccncc2)CC1 | -2.59%
CN(C)CC1CN(Cc2cccc(C(=O)N(C)C)c2)CCO1 (configuration not stated) | -0.729%
COCCCNC(=O)c1cc(C(C)C)nc(N2CCCCCC2)n1 | 9.15%
COCCCNc1ncc(-c2cccc(F)c2)c(-c2nccn2C)n1 | 8.97%
Cc1cnn(CC2CCCN2C(=O)c2c(F)cccc2Cl)c1 (configuration not stated) | -29.1%
CCOc1ccc2[nH]c(=O)c(CN3CCCC3c3ccccn3)cc2c1 (configuration not stated) | -7.04%
CCn1c(CN(C)C(=O)c2ccc(O)nc2)nc2ccccc21 | 10.2%
Cc1cs/c(=N\C(=O)c2c3c(nc4onc(C)c24)CCC3)[nH]1 | 1.26%
CC(C)Oc1ncccc1CNC(=O)NC(C)c1cccs1 (configuration not stated) | -2.3%
COc1ccc(CN2C[C@@H](N(C)Cc3ccco3)[C@H]3OCCC[C@H]32)cc1 | 1.18%
Cn1cccc1-c1cc(C(=O)N2CC(c3cccnc3)C2)[nH]n1 | -13.7%
Cc1cc(N2CCC(C(=O)NC3CC3)CC2)nc(-c2ccncc2)n1 | -17%
CCc1nc(NCCCn2cccn2)c2c(n1)c(C)nn2CC | 6.36%
O=C1NCCCCC1NCc1csc(-c2ccccn2)n1 (configuration not stated) | 7.5%
Cc1ccc(C(=O)Nc2cn[nH]c2)cc1F | -14.7%
CCCc1nn(C2CCN(C3CC3)C2=O)c(=O)o1 (configuration not stated) | -13.7%

Structure (SMILES) | cytotoxicity at 10 µM
COCCN1CCC(CNC(=O)Nc2ccc(SC(F)(F)F)cc2)C1 (configuration not stated) | -11.6%
N#Cc1ccc(F)c(CSCCN2CCOCC2)c1 | -5.71%
Cc1oncc1C(=O)N1CCCc2c(C#N)nn(C)c2C1 | -134%
CN(C)CC(=O)N1CCC2(CCc3ccc(-c4ccncc4)cc32)CC1 | 6.34%
Cc1ccc(C(O)CN(C)Cc2cnn(C)c2)cc1C (configuration not stated) | -5.37%
CN(CC1CCOC1)S(=O)(=O)c1cccc(C(=O)N2CCOCC2)c1 (configuration not stated) | -13.3%
Cn1ccc(CN2CCC(CC(=O)N3CCCC3)CC2)cc1=O | -12.6%
O=C(NCC(O)c1ccccc1Cl)c1cccc(-n2cnnn2)c1 (configuration not stated) | -15.6%
Cc1nc2c(c(NC(C)C)n1)CCN(C(=O)c1cc[nH]n1)CC2 | 6.71%
CCn1nc(C)c2c1cnn2CCNS(C)(=O)=O | 7.55%
CCn1nc(C)cc1C(=O)N1C[C@@H](CN(C)C)[C@@H](CO)C1 | 3.3%
O=C(NC1CCCN(c2ccccc2Cl)C1)c1ccc(=O)[nH]n1 (configuration not stated) | -4.46%
COCCCN(C(=O)c1ccc(-n2ccnc2)cc1)C1CCN(C)CC1 | -15.8%
O=C(c1ccncc1)N1CCCC1C1CCN(Cc2ccccc2)CC1 (configuration not stated) | 7.43%
Cc1nc(C)n(CC2CCCN2Cc2cn3c(C)cccc3n2)n1 (configuration not stated) | 2.02%
CC(=O)N1CCCc2cc(Nc3nccn(C)c3=O)ccc21 | -49.4%
COC(=O)C1CN(Cc2cc(F)ccc2Br)CCO1 (configuration not stated) | -5.51%
O=C(N1CCCC1)N1CCO[C@H]2[C@@H](Oc3ccccn3)CC[C@@H]21 | 8.95%
CC(C)CN1C(=O)CO[C@@H]2CN(C(=O)C3CCOC3)C[C@H]21 (some centres not stated) | -70.3%

Source: ChEMBL document CHEMBL4513216, “Probing the Open Global Health Chemical Diversity Library for Multistage-Active Starting Points for Next-Generation Antimalarials” (ACS Infect Dis, 2020)
